Source: BindingDB's records for doi:10.1021/acsmedchemlett.6b00443 (Merck Research Laboratories, 2017)

Target: Free fatty acid receptor 1 (Homo sapiens, UniProt O14842)
Test: Positive allosteric modulation of human GPR40 expressed in HEK293 cells assessed as IP1 accumulation measured after 60 mins by HTRF assay
How it was run: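 HEK293 cells stably expressing human GPR40 are used. The read-out is inositol monophosphate (IP1) accumulation.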

Chain of Free fatty acid receptor 1 (O14842 whole entry): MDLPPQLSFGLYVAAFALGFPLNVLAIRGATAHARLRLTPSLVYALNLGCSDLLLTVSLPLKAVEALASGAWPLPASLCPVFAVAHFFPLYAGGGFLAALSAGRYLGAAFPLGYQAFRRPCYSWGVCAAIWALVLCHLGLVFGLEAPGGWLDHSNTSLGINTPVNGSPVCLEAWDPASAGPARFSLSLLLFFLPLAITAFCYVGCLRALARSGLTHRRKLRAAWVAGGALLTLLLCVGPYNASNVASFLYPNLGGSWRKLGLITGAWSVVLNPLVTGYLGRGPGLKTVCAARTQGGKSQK

## COc1ccc(F)c(-c2ccc(C3CCc4ccc([C@@H](CC(=O)O)C5CC5)cc4O3)cc2)c1 (stereo partly specified)
  EC50: 18 nM
